Measured values published in PMC3517043 (ChemMedChem, 2012).
≈ marks a conversion by molar mass, not a printed value. Like-named read-outs stand apart in the source and are kept apart here. Square brackets hold non-standard residues; d marks the D form. Ends that are not written are not given here. Peptide text beside a SMILES is read from it. NMeI = CC[C@H](C)[C@H](NC)C(=O)O; NMeV = CN[C@H](C(=O)O)C(C)C; NMeA = CN[C@@H](C)C(=O)O; Sar = CNCC(=O)O

Tests used:
[1] = Solubility by filtration assay; format: physicochemical; conditions: pH 7.4
[2] = test system: differentiated PC-12 cells; experiment: Toxicity of peptides alone, MTT cell viability assay; format: cell-based, rat; conditions: peptide alone at 50 μM, 24 h
Summary of the method: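 PC-12 cells differentiated with nerve growth factor (50 ng/mL) for 48 h. Peptide dissolved in a small amount of 60 mM NaOH, diluted to 50 μM in culture medium, and incubated alone with cells for 24 h. Viability read by MTT kit. Controls were NaOH at matching concentration and medium alone. Percentage viability was scaled to 1 μM staurosporine, taken as 100% loss.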

[3] = test system: Aβ42-induced toxicity in differentiated PC-12 cells; format: cell-based, rat; conditions: for IC50: 48 h; for Decrease in activity relative to the corresponding N-Me-A analogue (LDH): original side-chain restored versus N-Me-A at the same position
[4] = test system: Aβ42-induced toxicity in differentiated PC-12 cells; format: cell-based, rat; conditions: for IC50: 24 h; for Decrease in activity relative to the corresponding N-Me-A analogue (MTT): original side-chain restored versus N-Me-A at the same position
[5] = test system: mouse primary hippocampal neurons; conditions: cited from earlier work
Aβ42 = conditions: read-out: IC50, inhibition of Aβ42 hexamer formation; photo-induced cross-linking of unmodified proteins; cited from earlier work

| Compound | solubility at 1 min ([1]; 10 mM sodium phosphate buffer) [µM] | IC50 [3] [µM] | IC50 [4] [µM] | further results |
| --- | --- | --- | --- | --- |
| CC[C@H](C)[C@H](NC(=O)[C@H](C)NC)C(=O)NCC(=O)N[C@@H](CC(C)C)C(=O)N[C@@H](CCSC)C(=O)N[C@H](C(=O)NCC(=O)NCC(=O)N[C@H](C(=O)N[C@H](C(=O)N[C@H](C(=O)N[C@@H](C)C(=O)O)[C@@H](C)CC)C(C)C)C(C)C)C(C)C [[N-Me-A1]Aβ(31–42), (N-Me)A-IGLMVGGWIA] (H-[NMeA]IGLMVGGVVIA-OH; N-terminus assumed) | 8 ± 1 (≈ 8.91 µg/mL) | – | – | Toxicity of the peptide itself (cell viability, MTT) [2]: toxic |
| CC[C@H](C)[C@H](N)C(=O)N(C)[C@@H](C)C(=O)NCC(=O)N[C@@H](CC(C)C)C(=O)N[C@@H](CCSC)C(=O)N[C@H](C(=O)NCC(=O)NCC(=O)N[C@H](C(=O)N[C@H](C(=O)N[C@H](C(=O)N[C@@H](C)C(=O)O)[C@@H](C)CC)C(C)C)C(C)C)C(C)C [[N-Me-A2]Aβ(31–42), I-(N-Me)A-GLMVGGWIA] (H-I[NMeA]GLMVGGVVIA-OH; N-terminus assumed) | 101 ± 18 (≈ 112 µg/mL) | – | – | – |
| CC[C@H](C)[C@H](N)C(=O)N[C@H](C(=O)N(C)[C@@H](C)C(=O)N[C@@H](CC(C)C)C(=O)N[C@@H](CCSC)C(=O)N[C@H](C(=O)NCC(=O)NCC(=O)N[C@H](C(=O)N[C@H](C(=O)N[C@H](C(=O)N[C@@H](C)C(=O)O)[C@@H](C)CC)C(C)C)C(C)C)C(C)C)[C@@H](C)CC [[N-Me-A3]Aβ(31–42), II-(N-Me)A-LMVGGWIA] | 102 ± 16 (≈ 119 µg/mL) | 34 ± 3 | 18 ± 1 | – |
| CC[C@H](C)[C@H](N)C(=O)N[C@H](C(=O)NCC(=O)N(C)[C@@H](C)C(=O)N[C@@H](CCSC)C(=O)N[C@H](C(=O)NCC(=O)NCC(=O)N[C@H](C(=O)N[C@H](C(=O)N[C@H](C(=O)N[C@@H](C)C(=O)O)[C@@H](C)CC)C(C)C)C(C)C)C(C)C)[C@@H](C)CC [[N-Me-A4]Aβ(31–42), IIG-(N-Me)A-MVGGWIA] (H-IIG[NMeA]MVGGVVIA-OH; N-terminus assumed) | 127 ± 37 (≈ 141 µg/mL) | – | – | – |
| CC[C@H](C)[C@H](N)C(=O)N[C@H](C(=O)NCC(=O)N[C@@H](CC(C)C)C(=O)N(C)[C@@H](C)C(=O)N[C@H](C(=O)NCC(=O)NCC(=O)N[C@H](C(=O)N[C@H](C(=O)N[C@H](C(=O)N[C@@H](C)C(=O)O)[C@@H](C)CC)C(C)C)C(C)C)C(C)C)[C@@H](C)CC [[N-Me-A5]Aβ(31–42), IIGL-(N-Me)A-VGGWIA] (H-IIGL[NMeA]VGGVVIA-OH; N-terminus assumed) | 105 ± 20 (≈ 115 µg/mL) | – | – | – |
| CC[C@H](C)[C@H](N)C(=O)N[C@H](C(=O)NCC(=O)N[C@@H](CC(C)C)C(=O)N[C@@H](CCSC)C(=O)N(C)[C@@H](C)C(=O)NCC(=O)NCC(=O)N[C@H](C(=O)N[C@H](C(=O)N[C@H](C(=O)N[C@@H](C)C(=O)O)[C@@H](C)CC)C(C)C)C(C)C)[C@@H](C)CC [[N-Me-A6]Aβ(31–42), IIGLM-(N-Me)A-GGWIA] (H-IIGLM[NMeA]GGVVIA-OH; N-terminus assumed) | 87 ± 18 (≈ 98.1 µg/mL) | – | – | – |
| CC[C@H](C)[C@H](N)C(=O)N[C@H](C(=O)NCC(=O)N[C@@H](CC(C)C)C(=O)N[C@@H](CCSC)C(=O)N[C@H](C(=O)N(C)[C@@H](C)C(=O)NCC(=O)N[C@H](C(=O)N[C@H](C(=O)N[C@H](C(=O)N[C@@H](C)C(=O)O)[C@@H](C)CC)C(C)C)C(C)C)C(C)C)[C@@H](C)CC [[N-Me-A7]Aβ(31–42), IIGLMV-(N-Me)A-GWIA] (H-IIGLMV[NMeA]GVVIA-OH; N-terminus assumed) | 88 ± 14 (≈ 103 µg/mL) | – | – | – |
| CC[C@H](C)[C@H](N)C(=O)N[C@H](C(=O)NCC(=O)N[C@@H](CC(C)C)C(=O)N[C@@H](CCSC)C(=O)N[C@H](C(=O)NCC(=O)N(C)[C@@H](C)C(=O)N[C@H](C(=O)N[C@H](C(=O)N[C@H](C(=O)N[C@@H](C)C(=O)O)[C@@H](C)CC)C(C)C)C(C)C)C(C)C)[C@@H](C)CC [[N-Me-A8]Aβ(31–42), IIGLMVG-(N-Me)A-WIA] (H-IIGLMVG[NMeA]VVIA-OH; N-terminus assumed) | 41 ± 12 (≈ 48 µg/mL) | 14 ± 1 | 12 ± 1 | – |
| CC[C@H](C)[C@H](N)C(=O)N[C@H](C(=O)NCC(=O)N[C@@H](CC(C)C)C(=O)N[C@@H](CCSC)C(=O)N[C@H](C(=O)NCC(=O)NCC(=O)N(C)[C@@H](C)C(=O)N[C@H](C(=O)N[C@H](C(=O)N[C@@H](C)C(=O)O)[C@@H](C)CC)C(C)C)C(C)C)[C@@H](C)CC [[N-Me-A9]Aβ(31–42), IIGLMVGG-(N-Me)A-VIA] (H-IIGLMVGG[NMeA]VIA-OH; N-terminus assumed) | 115 ± 21 (≈ 130 µg/mL) | 7 ± 1 | 6 ± 1 | Improvement of IC50 relative to the parent peptide (LDH) ([3]; relative to Aβ(31–42)): 6 fold; Improvement of IC50 relative to the parent peptide (MTT) ([4]; relative to Aβ(31–42)): 3 fold |
| CC[C@H](C)[C@H](N)C(=O)N[C@H](C(=O)NCC(=O)N[C@@H](CC(C)C)C(=O)N[C@@H](CCSC)C(=O)N[C@H](C(=O)NCC(=O)NCC(=O)N[C@H](C(=O)N(C)[C@@H](C)C(=O)N[C@H](C(=O)N[C@@H](C)C(=O)O)[C@@H](C)CC)C(C)C)C(C)C)[C@@H](C)CC [[N-Me-A10]Aβ(31–42), IIGLMVGGV-(N-Me)A-IA] | – | – | – | solubility at 1 min [1]: 121 ± 28 µM (≈ 136 µg/mL) |
| CC[C@H](C)[C@H](N)C(=O)N[C@H](C(=O)NCC(=O)N[C@@H](CC(C)C)C(=O)N[C@@H](CCSC)C(=O)N[C@H](C(=O)NCC(=O)NCC(=O)N[C@H](C(=O)N[C@H](C(=O)N(C)[C@@H](C)C(=O)N[C@@H](C)C(=O)O)C(C)C)C(C)C)C(C)C)[C@@H](C)CC [[N-Me-A11]Aβ(31–42), IIGLMVGGW-(N-Me)A-A] (H-IIGLMVGGVV[NMeA]A-OH; N-terminus assumed) | 86 ± 22 (≈ 95.8 µg/mL) | 37 ± 3 | 10 ± 1 | – |
| CC[C@H](C)[C@H](N)C(=O)N[C@H](C(=O)NCC(=O)N[C@@H](CC(C)C)C(=O)N[C@@H](CCSC)C(=O)N[C@H](C(=O)NCC(=O)NCC(=O)N[C@H](C(=O)N[C@H](C(=O)N[C@H](C(=O)N(C)[C@@H](C)C(=O)O)[C@@H](C)CC)C(C)C)C(C)C)C(C)C)[C@@H](C)CC [[N-Me-A12]Aβ(31–42)] (H-IIGLMVGGVVI[NMeA]-OH; N-terminus assumed) | 28 ± 13 (≈ 32.4 µg/mL) | – | – | – |
| CC[C@H](C)[C@H](N)C(=O)N[C@H](C(=O)N(C)CC(=O)N[C@@H](CC(C)C)C(=O)N[C@@H](CCSC)C(=O)N[C@H](C(=O)NCC(=O)NCC(=O)N[C@H](C(=O)N[C@H](C(=O)N[C@H](C(=O)N[C@@H](C)C(=O)O)[C@@H](C)CC)C(C)C)C(C)C)C(C)C)[C@@H](C)CC [[N-Me-G3]Aβ(31–42), II-(N-Me)G-LMVGGWIA] | 118 ± 11 (≈ 136 µg/mL) | – | 26 ± 1 | Decrease in activity relative to the corresponding N-Me-A analogue (MTT) [4]: 1.4 fold |
| CC[C@H](C)[C@H](N)C(=O)N[C@H](C(=O)NCC(=O)N[C@@H](CC(C)C)C(=O)N[C@@H](CCSC)C(=O)N[C@H](C(=O)NCC(=O)N(C)CC(=O)N[C@H](C(=O)N[C@H](C(=O)N[C@H](C(=O)N[C@@H](C)C(=O)O)[C@@H](C)CC)C(C)C)C(C)C)C(C)C)[C@@H](C)CC [[N-Me-G8]Aβ(31–42), IIGLMVG-(N-Me)G-WIA] (H-IIGLMVG[Sar]VVIA-OH; N-terminus assumed) | 18 ± 2 (≈ 20.8 µg/mL) | 71 ± 20 | 28 ± 1 | Decrease in activity relative to the corresponding N-Me-A analogue (LDH) [3]: 5.0 fold; Decrease in activity relative to the corresponding N-Me-A analogue (MTT) [4]: 2.3 fold |
| CC[C@H](C)[C@H](NC)C(=O)N[C@H](C(=O)NCC(=O)N[C@@H](CC(C)C)C(=O)N[C@@H](CCSC)C(=O)N[C@H](C(=O)NCC(=O)NCC(=O)N[C@H](C(=O)N[C@H](C(=O)N[C@H](C(=O)N[C@@H](C)C(=O)O)[C@@H](C)CC)C(C)C)C(C)C)C(C)C)[C@@H](C)CC [[N-Me-I1]Aβ3(31–42), (N-Me)I-IGLMVGGWIA] (H-[NMeI]IGLMVGGVVIA-OH; N-terminus assumed) | 7 ± 1 (≈ 8.09 µg/mL) | – | – | Toxicity of the peptide itself (cell viability, MTT) ([2]; listed as [N-Me-I1]Aβ(31–42)): as toxic as [N-Me-A1]Aβ(31–42) |
| CC[C@H](C)[C@H](N)C(=O)N[C@H](C(=O)NCC(=O)N[C@@H](CC(C)C)C(=O)N[C@@H](CCSC)C(=O)N[C@H](C(=O)NCC(=O)NCC(=O)N[C@H](C(=O)N[C@H](C(=O)N(C)[C@H](C(=O)N[C@@H](C)C(=O)O)[C@@H](C)CC)C(C)C)C(C)C)C(C)C)[C@@H](C)CC [[N-Me-I11]Aβ3(31–42), IIGLMVGGW-(N-Me)I-A] (H-IIGLMVGGVV[NMeI]A-OH; N-terminus assumed) | 132 ± 34 (≈ 153 µg/mL) | 49 ± 3 | 13 ± 1 | – |
| CC[C@H](C)[C@H](N)C(=O)N[C@H](C(=O)NCC(=O)N[C@@H](CC(C)C)C(=O)N[C@@H](CCSC)C(=O)N[C@H](C(=O)NCC(=O)NCC(=O)N(C)[C@H](C(=O)N[C@H](C(=O)N[C@H](C(=O)N[C@@H](C)C(=O)O)[C@@H](C)CC)C(C)C)C(C)C)C(C)C)[C@@H](C)CC [[N-Me-V9]Aβ(31–42), IIGLMVGG-(N-Me)V-VIA] (H-IIGLMVGG[NMeV]VIA-OH; N-terminus assumed) | 136 ± 18 (≈ 157 µg/mL) | 67 ± 8 | 6 ± 1 | Decrease in activity relative to the corresponding N-Me-A analogue (LDH) [3]: 9.6 fold |
| IIGLMVGGVVIA-OH [Aβ(31–42), IIGLMVGGVVIA] | – | 43 ± 2 | 18 ± 1 | solubility at 1 min [1]: 25 ± 4 µM; Rescue from Aβ42-induced inhibition of miniature excitatory postsynaptic current frequency [5]: rescued; IC50 (Aβ42): 23 ± 4 µM |
